Measurements reported in ChEMBL document CHEMBL3784971, “Synthesis, characterization, antimicrobial and biofilm inhibitory studies of new esterquats” (Bioorg Med Chem Lett, 2016).
Activity calls are given as the source filed them. The rule behind the calls is not given here.

Key:
Staphylococcus aureus [1] = assay: Antimicrobial activity against Staphylococcus aureus MTCC 96 assessed as growth inhibition after 24 hrs by agar well diffusion method; assay type: functional; conditions: MTCC 96, 24 h
Bacillus subtilis [2] = assay: Antimicrobial activity against Bacillus subtilis MTCC 121 assessed as growth inhibition after 24 hrs by agar well diffusion method; assay type: functional; conditions: MTCC 121, 24 h
Staphylococcus aureus [3] = assay: Antimicrobial activity against Staphylococcus aureus MLS16 MTCC 2940 assessed as growth inhibition after 24 hrs by agar well diffusion method; assay type: functional; conditions: MLS16 MTCC 2940, 24 h
Micrococcus luteus [4] = assay: Antimicrobial activity against Micrococcus luteus MTCC 2470 assessed as growth inhibition after 24 hrs by agar well diffusion method; assay type: functional; conditions: MTCC 2470, 24 h
Raoultella planticola [5] = assay: Antimicrobial activity against Klebsiella planticola MTCC 530 assessed as growth inhibition after 24 hrs by agar well diffusion method; assay type: functional; conditions: MTCC 530, 24 h
Escherichia coli [6] = assay: Antimicrobial activity against Escherichia coli MTCC 739 assessed as growth inhibition after 24 hrs by agar well diffusion method; assay type: functional; conditions: MTCC 739, 24 h
Pseudomonas aeruginosa = assay: Antimicrobial activity against Pseudomonas aeruginosa MTCC 2453 assessed as growth inhibition after 24 hrs by agar well diffusion method; assay type: functional; conditions: MTCC 2453, 24 h
Candida albicans [7] = assay: Antimicrobial activity against Candida albicans MTCC 3017 assessed as growth inhibition after 24 hrs by agar well diffusion method; assay type: functional; conditions: MTCC 3017, 24 h
Candida albicans [8] = assay: Antimicrobial activity against Candida albicans MTCC 183 assessed as growth inhibition after 24 hrs by agar well diffusion method; assay type: functional; conditions: MTCC 183, 24 h
Candida albicans [9] = assay: Antimicrobial activity against Candida albicans MTCC 227 assessed as growth inhibition after 24 hrs by agar well diffusion method; assay type: functional; conditions: MTCC 227, 24 h
Candida albicans [10] = assay: Antimicrobial activity against Candida albicans MTCC 854 assessed as growth inhibition after 24 hrs by agar well diffusion method; assay type: functional; conditions: MTCC 854, 24 h
Candida albicans [11] = assay: Antimicrobial activity against Candida albicans MTCC 1637 assessed as growth inhibition after 24 hrs by agar well diffusion method; assay type: functional; conditions: MTCC 1637, 24 h
Candida albicans [12] = assay: Antimicrobial activity against Candida albicans MTCC 3018 assessed as growth inhibition after 24 hrs by agar well diffusion method; assay type: functional; conditions: MTCC 3018, 24 h
Candida albicans [13] = assay: Antimicrobial activity against Candida albicans MTCC 3958 assessed as growth inhibition after 24 hrs by agar well diffusion method; assay type: functional; conditions: MTCC 3958, 24 h
Candida albicans [14] = assay: Antimicrobial activity against Candida albicans MTCC 4748 assessed as growth inhibition after 24 hrs by agar well diffusion method; assay type: functional; conditions: MTCC 4748, 24 h
Candida albicans [15] = assay: Antimicrobial activity against Candida albicans MTCC 7315 assessed as growth inhibition after 24 hrs by agar well diffusion method; assay type: functional; conditions: MTCC 7315, 24 h
Candida parapsilosis [16] = assay: Antimicrobial activity against Candida parapsilosis MTCC 1744 assessed as growth inhibition after 24 hrs by agar well diffusion method; assay type: functional; conditions: Lodderomyces parapsilosis, MTCC 1744, 24 h
[Candida] aaseri [17] = Antimicrobial activity against Candida aaseri MTCC 1962 assessed as growth inhibition after 24 hrs by agar well diffusion method; assay type: functional; conditions: Yamadazyma aaseri, MTCC 1962, 24 h
Nakaseomyces glabratus [18] = assay: Antimicrobial activity against Candida glabrata MTCC 3019 assessed as growth inhibition after 24 hrs by agar well diffusion method; assay type: functional; conditions: MTCC 3019, 24 h
Pichia kudriavzevii [19] = assay: Antimicrobial activity against Candida krusei MTCC 3020 assessed as growth inhibition after 24 hrs by agar well diffusion method; assay type: functional; conditions: MTCC 3020, 24 h
Pichia sporocuriosa [20] = assay: Antimicrobial activity against Issatchenkia hanoiensis MTCC 4755 assessed as growth inhibition after 24 hrs by agar well diffusion method; assay type: functional; conditions: MTCC 4755, 24 h
Staphylococcus aureus [21] = assay: Bactericidal activity against Staphylococcus aureus MTCC 96 after 24 hrs by serial dilution method; assay type: functional; conditions: MTCC 96, 24 h
Bacillus subtilis [22] = assay: Bactericidal activity against Bacillus subtilis MTCC 121 after 24 hrs by serial dilution method; assay type: functional; conditions: MTCC 121, 24 h
Staphylococcus aureus [23] = assay: Bactericidal activity against Staphylococcus aureus MLS16 MTCC 2940 after 24 hrs by serial dilution method; assay type: functional; conditions: MLS16 MTCC 2940, 24 h
Micrococcus luteus [24] = assay: Bactericidal activity against Micrococcus luteus MTCC 2470 after 24 hrs by serial dilution method; assay type: functional; conditions: MTCC 2470, 24 h
Raoultella planticola [25] = assay: Bactericidal activity against Klebsiella planticola MTCC 530 after 24 hrs by serial dilution method; assay type: functional; conditions: MTCC 530, 24 h
Escherichia coli [26] = assay: Bactericidal activity against Escherichia coli MTCC 739 after 24 hrs by serial dilution method; assay type: functional; conditions: MTCC 739, 24 h
Candida albicans [27] = assay: Fungicidal activity against Candida albicans MTCC 3017 after 24 hrs by serial dilution method; assay type: functional; conditions: MTCC 3017, 24 h
Candida albicans [28] = assay: Fungicidal activity against Candida albicans MTCC 183 after 24 hrs by serial dilution method; assay type: functional; conditions: MTCC 183, 24 h
Candida albicans [29] = assay: Fungicidal activity against Candida albicans MTCC 227 after 24 hrs by serial dilution method; assay type: functional; conditions: MTCC 227, 24 h
Candida albicans [30] = assay: Fungicidal activity against Candida albicans MTCC 854 after 24 hrs by serial dilution method; assay type: functional; conditions: MTCC 854, 24 h
Candida albicans [31] = assay: Fungicidal activity against Candida albicans MTCC 1637 after 24 hrs by serial dilution method; assay type: functional; conditions: MTCC 1637, 24 h
Candida albicans [32] = assay: Fungicidal activity against Candida albicans MTCC 3018 after 24 hrs by serial dilution method; assay type: functional; conditions: MTCC 3018, 24 h
Candida albicans [33] = assay: Fungicidal activity against Candida albicans MTCC 3958 after 24 hrs by serial dilution method; assay type: functional; conditions: MTCC 3958, 24 h
Candida albicans [34] = assay: Fungicidal activity against Candida albicans MTCC 4748 after 24 hrs by serial dilution method; assay type: functional; conditions: MTCC 4748, 24 h
Candida albicans [35] = assay: Fungicidal activity against Candida albicans MTCC 7315 after 24 hrs by serial dilution method; assay type: functional; conditions: MTCC 7315, 24 h
Candida parapsilosis [36] = assay: Fungicidal activity against Candida parapsilosis MTCC 1744 after 24 hrs by serial dilution method; assay type: functional; conditions: Lodderomyces parapsilosis, MTCC 1744, 24 h
[Candida] aaseri [37] = Fungicidal activity against Candida aaseri MTCC 1962 after 24 hrs by serial dilution method; assay type: functional; conditions: Yamadazyma aaseri, MTCC 1962, 24 h
Nakaseomyces glabratus [38] = assay: Fungicidal activity against Candida glabrata MTCC 3019 after 24 hrs by serial dilution method; assay type: functional; conditions: MTCC 3019, 24 h
Pichia kudriavzevii [39] = assay: Fungicidal activity against Candida krusei MTCC 3020 after 24 hrs by serial dilution method; assay type: functional; conditions: MTCC 3020, 24 h
Pichia sporocuriosa [40] = assay: Fungicidal activity against Issatchenkia hanoiensis MTCC 4755 after 24 hrs by serial dilution method; assay type: functional; conditions: MTCC 4755, 24 h
Staphylococcus aureus [41] = assay: Antibiofilm activity against Staphylococcus aureus MTCC 96 after 24 hrs by crystal violet staining based assay; assay type: functional, organism-based; conditions: MTCC 96, 24 h
Outline: (§1)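 Biofilm inhibition tested for amine esters and esterquats. IC50 values (µg/mL) are the mean of three determinations, with ciprofloxacin as reference.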

Bacillus subtilis [42] = assay: Antibiofilm activity against Bacillus subtilis MTCC 121 after 24 hrs by crystal violet staining based assay; assay type: functional, organism-based; conditions: MTCC 121, 24 h; outline: as §1
Staphylococcus aureus [43] = assay: Antibiofilm activity against Staphylococcus aureus MLS16 MTCC 2940 after 24 hrs by crystal violet staining based assay; assay type: functional, organism-based; conditions: MLS16 MTCC 2940, 24 h; outline: as §1
Micrococcus luteus [44] = assay: Antibiofilm activity against Micrococcus luteus MTCC 2470 after 24 hrs by crystal violet staining based assay; assay type: functional, organism-based; conditions: MTCC 2470, 24 h; outline: as §1
Staphylococcus aureus [45] = assay: Bactericidal activity against Staphylococcus aureus MLS16 MTCC 2940 sessile forms assessed as increase in intracellular ROS accumulation in at 0.5 to 2 ug/mL after 24 hrs by DCFHDA staining based fluorometric assay; assay type: functional, organism-based
Outline: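 Intracellular ROS measured in cells of mature biofilms using the general ROS fluorescent probe 2′,7′-dichlorofluorescein-diacetate (DCFH-DA), read as increase in fluorescence. Sessile cells and the supernatant were measured separately.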

Question: CCCCCC[N+](C)(CCCCCCCCCCC(=O)OC)CCCCCCCCCCC(=O)OC.[Cl-] was tested. Which MIC (Staphylococcus aureus [1]) did it give?
Answer: The MIC was 3.9 µg/mL.

Question: What about the MIC (Bacillus subtilis [2]) of the same compound?
Answer: Its MIC is 7.8 µg/mL.

Question: What about the MIC (Staphylococcus aureus [3]) of the same compound?
Answer: Its MIC is 3.9 µg/mL.

Question: What about the MIC (Micrococcus luteus [4]) of the same compound?
Answer: Its MIC is 1.9 µg/mL.

Question: And the MIC (Raoultella planticola [5])?
Answer: Its MIC is over 125 µg/mL.

Question: What about the MIC (Escherichia coli [6]) of the same compound?
Answer: Its MIC is over 125 µg/mL.

Question: And the MIC (Pseudomonas aeruginosa)?
Answer: The MIC was over 125 µg/mL.

Question: And the MIC (Candida albicans [7])?
Answer: Its MIC is 7.8 µg/mL.

Question: And the MIC (Candida albicans [8])?
Answer: Its MIC is 15.6 µg/mL.

Question: And the MIC (Candida albicans [9])?
Answer: Its MIC is 15.6 µg/mL.

Question: And the MIC (Candida albicans [10])?
Answer: Its MIC is 31.2 µg/mL.

Question: What about the MIC (Candida albicans [11]) of the same compound?
Answer: Its MIC is 15.6 µg/mL.

Question: What about the MIC (Candida albicans [12]) of the same compound?
Answer: The MIC was 15.6 µg/mL.

Question: And the MIC (Candida albicans [13])?
Answer: Its MIC is 15.6 µg/mL.

Question: What about the MIC (Candida albicans [14]) of the same compound?
Answer: The MIC was 7.8 µg/mL.

Question: And the MIC (Candida albicans [15])?
Answer: Its MIC is 15.6 µg/mL.

Question: And the MIC (Candida parapsilosis [16])?
Answer: The MIC was 15.6 µg/mL.

Question: And the MIC ([Candida] aaseri [17])?
Answer: Its MIC is 7.8 µg/mL.

Question: And the MIC (Nakaseomyces glabratus [18])?
Answer: The MIC was 15.6 µg/mL.

Question: What about the MIC (Pichia kudriavzevii [19]) of the same compound?
Answer: Its MIC is 31.2 µg/mL.

Question: And the MIC (Pichia sporocuriosa [20])?
Answer: Its MIC is 15.6 µg/mL.

Question: And the MBC (Staphylococcus aureus [21])?
Answer: Its MBC is 7.8 µg/mL.

Question: What about the MBC (Bacillus subtilis [22]) of the same compound?
Answer: The MBC was 15.6 µg/mL.

Question: And the MBC (Staphylococcus aureus [23])?
Answer: The MBC was 3.9 µg/mL.

Question: What about the MBC (Micrococcus luteus [24]) of the same compound?
Answer: The MBC was 3.9 µg/mL.

Question: What about the MBC (Raoultella planticola [25]) of the same compound?
Answer: Its MBC is over 125 µg/mL.

Question: And the MBC (Escherichia coli [26])?
Answer: Its MBC is over 125 µg/mL.

Question: And the MFC (Candida albicans [27])?
Answer: The MFC was 15.6 µg/mL.

Question: And the MFC (Candida albicans [28])?
Answer: Its MFC is 31.2 µg/mL.

Question: And the MFC (Candida albicans [29])?
Answer: The MFC was 31.2 µg/mL.

Question: What about the MFC (Candida albicans [30]) of the same compound?
Answer: The MFC was 62.5 µg/mL.

Question: And the MFC (Candida albicans [31])?
Answer: Its MFC is 31.2 µg/mL.

Question: What about the MFC (Candida albicans [32]) of the same compound?
Answer: The MFC was 31.2 µg/mL.

Question: What about the MFC (Candida albicans [33]) of the same compound?
Answer: The MFC was 15.6 µg/mL.

Question: What about the MFC (Candida albicans [34]) of the same compound?
Answer: Its MFC is 7.8 µg/mL.

Question: What about the MFC (Candida albicans [35]) of the same compound?
Answer: Its MFC is 31.2 µg/mL.

Question: What about the MFC (Candida parapsilosis [36]) of the same compound?
Answer: Its MFC is 31.2 µg/mL.

Question: What about the MFC ([Candida] aaseri [37]) of the same compound?
Answer: The MFC was 15.6 µg/mL.

Question: What about the MFC (Nakaseomyces glabratus [38]) of the same compound?
Answer: Its MFC is 31.2 µg/mL.

Question: And the MFC (Pichia kudriavzevii [39])?
Answer: The MFC was 62.5 µg/mL.

Question: And the MFC (Pichia sporocuriosa [40])?
Answer: Its MFC is 31.2 µg/mL.

Question: And the IC50 (Staphylococcus aureus [41])?
Answer: Its IC50 is 1.9 µg/mL.

Question: What about the IC50 (Bacillus subtilis [42]) of the same compound?
Answer: Its IC50 is 4.1 µg/mL.

Question: What about the IC50 (Staphylococcus aureus [43]) of the same compound?
Answer: Its IC50 is 0.9 µg/mL.

Question: And the IC50 (Micrococcus luteus [44])?
Answer: The IC50 was 1.5 µg/mL.

Question: What about the Activity (Staphylococcus aureus [45]) of the same compound?
Answer: Its Activity is “Active”.
